Columns and labels:
Assay type in all cases: functional
[1] = test system: NCI-H23; test: Cytotoxicity against human NCI-H23 cells after 48 hrs by SRB assay; conditions: NCI-H23, 48 h
Outline: (§1)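 Five-dose NCI-60 panel screen: cells grown in RPMI 1640 with 5% FBS and 2 mM L-glutamine, preincubated 24 h at 37 °C, 5% CO2. Five 10-fold dilutions, 0.01–100 µM, applied for 48 h. Fixed with cold TCA (10% final), stained with 0.4% SRB, absorbance read at 515 nm. GI50, TGI and LC50 were taken from log concentration versus % growth curves using time-zero plates.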

[2] = test system: NCI-H322M; test: Cytotoxicity against human NCI-H322M cells after 48 hrs by SRB assay; outline: as §1
[3] = test system: NCI-H460; test: Cytotoxicity against human NCI-H460 cells after 48 hrs by SRB assay; conditions: NCI-H460, 48 h; outline: as §1
[4] = test system: HCC 2998; test: Cytotoxicity against human HCC2998 cells after 48 hrs by SRB assay; conditions: HCC 2998, 48 h; outline: as §1
[5] = test system: HCT-116; test: Cytotoxicity against human HCT116 cells after 48 hrs by SRB assay; conditions: HCT-116, 48 h; outline: as §1
[6] = test system: SF-268; test: Cytotoxicity against human SF268 cells after 48 hrs by SRB assay; conditions: SF-268, 48 h; outline: as §1
[7] = test system: SF-539; test: Cytotoxicity against human SF539 cells after 48 hrs by SRB assay; conditions: SF-539, 48 h; outline: as §1
[8] = test system: U-251; test: Cytotoxicity against human U251 cells after 48 hrs by SRB assay; conditions: U-251, 48 h
Outline: (§2)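 Cells were grown in RPMI 1640 with 5% FBS and 2 mM L-glutamine, then held 24 h at 37 °C and 5% CO2 before dosing. TCA-fixed time-zero plates were kept. Compound was dissolved in DMSO and given at five 10-fold dilutions for 48 h. Cells were fixed with cold TCA (10% final), stained with 0.4% SRB and read at 515 nm. GI50, TGI and LC50 came from Ti/Tz/control growth formulas.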

[9] = test system: M14; test: Cytotoxicity against human M14 cells after 48 hrs by SRB assay; conditions: M14, 48 h; outline: as §1
[10] = test system: SK-MEL-28; test: Cytotoxicity against human SK-MEL-28 cells after 48 hrs by SRB assay; conditions: SK-MEL-28, 48 h; outline: as §1
[11] = test system: UACC-62; test: Cytotoxicity against human UACC62 cells after 48 hrs by SRB assay; conditions: UACC-62, 48 h; outline: as §2
[12] = test system: OVCAR-4; test: Cytotoxicity against human OVCAR4 cells after 48 hrs by SRB assay; conditions: OVCAR-4, 48 h; outline: as §1
[13] = test system: 786-0; test: Cytotoxicity against human 786-0 cells after 48 hrs by SRB assay; conditions: 786-0, 48 h; outline: as §1
[14] = test system: A498; test: Cytotoxicity against human A498 cells after 48 hrs by SRB assay; conditions: A498, 48 h; outline: as §1
[15] = test system: CAKI-1; test: Cytotoxicity against human Caki1 cells after 48 hrs by SRB assay; conditions: CAKI-1, 48 h; outline: as §1
[16] = test system: RXF 393; test: Cytotoxicity against human RXF393 cells after 48 hrs by SRB assay; conditions: RXF 393, 48 h; outline: as §1
[17] = test system: PC-3; test: Cytotoxicity against human PC3 cells after 48 hrs by SRB assay; conditions: PC-3, 48 h; outline: as §1
[18] = test system: Hs-578T; test: Cytotoxicity against human Hs578T cells after 48 hrs by SRB assay; outline: as §1
[19] = test system: MDA-MB-468; test: Cytotoxicity against human MDA-MB-468 cells after 48 hrs by SRB assay; conditions: MDA-MB-468, 48 h; outline: as §1
[20] = read-out: LC50 (the source's name)
[21] = read-out: pLC50 (the source's name) (converted)

In the case of Nc1cc(Br)c(-c2nnc(CCC(=O)c3nc4ccccc4[nH]3)o2)c(Br)c1, the GI50 [1] is reported as 3.24 µM, the CC50 [1, 20] is reported as over 100 µM and the TGI ([1]; read-out: TGI) is reported as 36.4 µM. The CC50 [1, 21] was over 100 µM, the TGI ([1]; read-out: pTGI (converted)) was 36.3 µM and the GI50 [2] was 8.13 µM. It also gave a CC50 [2, 20] of over 100 µM, a TGI ([2]; read-out: TGI) of over 100 µM and a CC50 [2, 21] of over 100 µM. The TGI ([2]; read-out: pTGI) was over 100 µM, the GI50 [3] was 3.98 µM and the CC50 [3, 20] was over 100 µM. For the same molecule, the TGI ([3]; read-out: TGI) was 20.1 µM, the CC50 [3, 21] was over 100 µM and the TGI ([3]; read-out: pTGI (converted)) was 20 µM. For the same molecule, the GI50 [4] was 11 µM, the CC50 [4, 20] was over 100 µM and the TGI ([4]; read-out: TGI) was 42.5 µM. It also gave a CC50 [4, 21] of over 100 µM, a TGI ([4]; read-out: pTGI (converted)) of 42.7 µM and a GI50 [5] of 8.32 µM. The CC50 [5, 20] was over 100 µM, the TGI ([5]; read-out: TGI) was over 100 µM and the CC50 [5, 21] was over 100 µM. The TGI ([5]; read-out: pTGI) was over 100 µM, the GI50 [6] was 5.13 µM and the CC50 [6, 20] was over 100 µM. The TGI ([6]; read-out: TGI) was 81.6 µM, the CC50 [6, 21] was over 100 µM and the TGI ([6]; read-out: pTGI (converted)) was 81.3 µM. For the same molecule, the GI50 [7] was 17.4 µM, the CC50 [7, 20] was over 100 µM and the TGI ([7]; read-out: TGI) was 60.8 µM. The CC50 [7, 21] was over 100 µM, the TGI ([7]; read-out: pTGI (converted)) was 60.3 µM and the GI50 [8] was 3.47 µM. It also gave a CC50 [8, 20] of over 100 µM, a TGI ([8]; read-out: TGI) of over 100 µM and a CC50 [8, 21] of over 100 µM. It also gave a TGI ([8]; read-out: pTGI) of over 100 µM, a GI50 [9] of 17.4 µM and a CC50 [9, 20] of over 100 µM. The TGI ([9]; read-out: TGI) was 55.5 µM, the CC50 [9, 21] was over 100 µM and the TGI ([9]; read-out: pTGI (converted)) was 55 µM. It also gave a GI50 [10] of 6.31 µM, a CC50 [10, 20] of over 100 µM and a TGI ([10]; read-out: TGI) of 79 µM. The CC50 [10, 21] was over 100 µM, the TGI ([10]; read-out: pTGI (converted)) was 79.4 µM and the GI50 [11] was 5.37 µM. For the same molecule, the CC50 [11, 20] was over 100 µM, the TGI ([11]; read-out: TGI) was over 100 µM and the CC50 [11, 21] was over 100 µM. The TGI ([11]; read-out: pTGI) was over 100 µM, the GI50 [12] was 5.5 µM and the LC50 ([12]; read-out: LC50) was over 100 µM. For the same molecule, the TGI ([12]; read-out: TGI) was 78.2 µM, the LC50 ([12]; read-out: pLC50 (converted)) was over 100 µM and the TGI ([12]; read-out: pTGI (converted)) was 77.6 µM. It also gave a GI50 [13] of 20.9 µM, an LC50 ([13]; read-out: LC50) of over 100 µM and a TGI ([13]; read-out: TGI) of 61.7 µM. The LC50 ([13]; read-out: pLC50 (converted)) was over 100 µM, the TGI ([13]; read-out: pTGI (converted)) was 61.7 µM and the GI50 [14] was 0.661 µM. For the same molecule, the CC50 [14, 20] was over 100 µM, the TGI ([14]; read-out: TGI) was 10.5 µM and the CC50 [14, 21] was over 100 µM. For the same molecule, the TGI ([14]; read-out: pTGI (converted)) was 10.5 µM, the GI50 [15] was 20 µM and the LC50 ([15]; read-out: LC50) was over 100 µM. The TGI ([15]; read-out: TGI) was over 100 µM, the LC50 ([15]; read-out: pLC50 (converted)) was over 100 µM and the TGI ([15]; read-out: pTGI) was over 100 µM. For the same molecule, the GI50 [16] was 12.9 µM, the CC50 [16, 20] was over 100 µM and the TGI ([16]; read-out: TGI) was 58.6 µM. For the same molecule, the CC50 [16, 21] was over 100 µM, the TGI ([16]; read-out: pTGI (converted)) was 58.9 µM and the GI50 [17] was 3.09 µM. For the same molecule, the LC50 (concentration killing 50% of cells) ([17]; read-out: LC50) was over 100 µM, the TGI ([17]; read-out: TGI) was over 100 µM and the LC50 (concentration killing 50% of cells) ([17]; read-out: pLC50 (converted)) was over 100 µM. The TGI ([17]; read-out: pTGI) was over 100 µM, the GI50 [18] was 3.72 µM and the CC50 [18, 20] was over 100 µM. The TGI ([18]; read-out: TGI) was 31.7 µM, the CC50 [18, 21] was over 100 µM and the TGI ([18]; read-out: pTGI (converted)) was 31.6 µM. The GI50 [19] was 1.95 µM, the LC50 ([19]; read-out: LC50) was over 100 µM and the TGI ([19]; read-out: TGI) was 6.97 µM. For the same molecule, the LC50 ([19]; read-out: pLC50 (converted)) was over 100 µM and the TGI ([19]; read-out: pTGI (converted)) was 6.92 µM.

Reference: ChEMBL document CHEMBL2157987, “Benzimidazole bearing oxadiazole and triazolo-thiadiazoles nucleus: design and synthesis as anticancer agents” (2012)
